Source: paper PMC4586255 (DNA repair, 2010)

B1: YFP-hEXO1-Q788A;L791A: PIP-box mutant of YFP-hEXO1 (protein, UniProt Q9UQ84 1-846, looked up, variant Q788A L791A)
Exonuclease 1: MGIQGLLQFIKEASEPIHVRKYKGQVVAVDTYCWLHKGAIACAEKLAKGEPTDRYVGFCMKFVNMLLSHGIKPILVFDGCTLPSKKEVERSRRERRQANLLKGKQLLREGKVSEARECFTRSINITHAMAHKVIKAARSQGVDCLVAPYEADAQLAYLNKAGIVQAIITEDSDLLAFGCKKVILKMDQFGNGLEIDQARLGMCRQLGDVFTEEKFRYMCILSGCDYLSSLRGIGLAKACKVLRLANNPDIVKVIKKIGHYLKMNITVPEDYINGFIRANNTFLYQLVFDPIKRKLIPLNAYEDDVDPETLSYAGQYVDDSIALQIALGNKDINTFEQIDDYNPDTAMPAHSRSHSWDDKTCQKSANVSSIWHRNYSPRPESGTVSDAPQLKENPSTVGVERVISTKGLNLPRKSSIVKRPRSAELSEDDLLSQYSLSFTKKTKKNSSEGNKSLSFSEVFVPDLVNGPTNKKSVSTPPRTRNKFATFLQRKNEESGAVVVPGTRSRFFCSSDSTDCVSNKVSIQPLDETAVTDKENNLHESEYGDQEGKRLVDTDVARNSSDDIPNNHIPGDHIPDKATVFTDEESYSFESSKFTRTISPPTLGTLRSCFSWSGGLGDFSRTPSPSPSTALQQFRRKSDSPTSLPENNMSDVSQLKSEESSDDESHPLREEACSSQSQESGEFSLQSSNASKLSQCSSKDSDSEESDCNIKLLDSQSDQTSKLRLSHFSKKDTPLRNKVPGLYKSSSADSLSTTKIKPLGPARASGLSKKPASIQKRKHHNAENKPGLAIKANELWKNFGFKKDSEKLPPCKKPLSPVRDNIQLTPEAEEDIFNKPECGRVQRAIFQ
modifications: N-terminal YFP tag
B2: YFP-hEXO1-Q285A;F288A: putative PIP-box substitution variant of YFP-hEXO1 (protein, UniProt Q9UQ84 1-846, looked up, variant Q285A F288A)
Exonuclease 1: MGIQGLLQFIKEASEPIHVRKYKGQVVAVDTYCWLHKGAIACAEKLAKGEPTDRYVGFCMKFVNMLLSHGIKPILVFDGCTLPSKKEVERSRRERRQANLLKGKQLLREGKVSEARECFTRSINITHAMAHKVIKAARSQGVDCLVAPYEADAQLAYLNKAGIVQAIITEDSDLLAFGCKKVILKMDQFGNGLEIDQARLGMCRQLGDVFTEEKFRYMCILSGCDYLSSLRGIGLAKACKVLRLANNPDIVKVIKKIGHYLKMNITVPEDYINGFIRANNTFLYALVADPIKRKLIPLNAYEDDVDPETLSYAGQYVDDSIALQIALGNKDINTFEQIDDYNPDTAMPAHSRSHSWDDKTCQKSANVSSIWHRNYSPRPESGTVSDAPQLKENPSTVGVERVISTKGLNLPRKSSIVKRPRSAELSEDDLLSQYSLSFTKKTKKNSSEGNKSLSFSEVFVPDLVNGPTNKKSVSTPPRTRNKFATFLQRKNEESGAVVVPGTRSRFFCSSDSTDCVSNKVSIQPLDETAVTDKENNLHESEYGDQEGKRLVDTDVARNSSDDIPNNHIPGDHIPDKATVFTDEESYSFESSKFTRTISPPTLGTLRSCFSWSGGLGDFSRTPSPSPSTALQQFRRKSDSPTSLPENNMSDVSQLKSEESSDDESHPLREEACSSQSQESGEFSLQSSNASKLSQCSSKDSDSEESDCNIKLLDSQSDQTSKLRLSHFSKKDTPLRNKVPGLYKSSSADSLSTTKIKPLGPARASGLSKKPASIQKRKHHNAENKPGLQIKLNELWKNFGFKKDSEKLPPCKKPLSPVRDNIQLTPEAEEDIFNKPECGRVQRAIFQ
modifications: YFP tag
B3: YFP-hEXO1-Q154A;Y157A: putative PIP-box substitution variant of YFP-hEXO1 (protein, UniProt Q9UQ84 1-846, looked up, variant Q154A Y157A)
Exonuclease 1: MGIQGLLQFIKEASEPIHVRKYKGQVVAVDTYCWLHKGAIACAEKLAKGEPTDRYVGFCMKFVNMLLSHGIKPILVFDGCTLPSKKEVERSRRERRQANLLKGKQLLREGKVSEARECFTRSINITHAMAHKVIKAARSQGVDCLVAPYEADAALAALNKAGIVQAIITEDSDLLAFGCKKVILKMDQFGNGLEIDQARLGMCRQLGDVFTEEKFRYMCILSGCDYLSSLRGIGLAKACKVLRLANNPDIVKVIKKIGHYLKMNITVPEDYINGFIRANNTFLYQLVFDPIKRKLIPLNAYEDDVDPETLSYAGQYVDDSIALQIALGNKDINTFEQIDDYNPDTAMPAHSRSHSWDDKTCQKSANVSSIWHRNYSPRPESGTVSDAPQLKENPSTVGVERVISTKGLNLPRKSSIVKRPRSAELSEDDLLSQYSLSFTKKTKKNSSEGNKSLSFSEVFVPDLVNGPTNKKSVSTPPRTRNKFATFLQRKNEESGAVVVPGTRSRFFCSSDSTDCVSNKVSIQPLDETAVTDKENNLHESEYGDQEGKRLVDTDVARNSSDDIPNNHIPGDHIPDKATVFTDEESYSFESSKFTRTISPPTLGTLRSCFSWSGGLGDFSRTPSPSPSTALQQFRRKSDSPTSLPENNMSDVSQLKSEESSDDESHPLREEACSSQSQESGEFSLQSSNASKLSQCSSKDSDSEESDCNIKLLDSQSDQTSKLRLSHFSKKDTPLRNKVPGLYKSSSADSLSTTKIKPLGPARASGLSKKPASIQKRKHHNAENKPGLQIKLNELWKNFGFKKDSEKLPPCKKPLSPVRDNIQLTPEAEEDIFNKPECGRVQRAIFQ
modifications: N-terminal YFP tag
B4: YFP-hEXO1-C508X: COOH-terminally truncated version of YFP-hEXO1 (protein, UniProt Q9UQ84 1-507, looked up, fragment)
chain: MGIQGLLQFIKEASEPIHVRKYKGQVVAVDTYCWLHKGAIACAEKLAKGEPTDRYVGFCMKFVNMLLSHGIKPILVFDGCTLPSKKEVERSRRERRQANLLKGKQLLREGKVSEARECFTRSINITHAMAHKVIKAARSQGVDCLVAPYEADAQLAYLNKAGIVQAIITEDSDLLAFGCKKVILKMDQFGNGLEIDQARLGMCRQLGDVFTEEKFRYMCILSGCDYLSSLRGIGLAKACKVLRLANNPDIVKVIKKIGHYLKMNITVPEDYINGFIRANNTFLYQLVFDPIKRKLIPLNAYEDDVDPETLSYAGQYVDDSIALQIALGNKDINTFEQIDDYNPDTAMPAHSRSHSWDDKTCQKSANVSSIWHRNYSPRPESGTVSDAPQLKENPSTVGVERVISTKGLNLPRKSSIVKRPRSAELSEDDLLSQYSLSFTKKTKKNSSEGNKSLSFSEVFVPDLVNGPTNKKSVSTPPRTRNKFATFLQRKNEESGAVVVPGTRSRFF
modifications: N-terminal YFP tag
B5: YFP-hEXO1-S598X: COOH-terminally truncated version of YFP-hEXO1 (protein, UniProt Q9UQ84 1-597, looked up, fragment)
chain: MGIQGLLQFIKEASEPIHVRKYKGQVVAVDTYCWLHKGAIACAEKLAKGEPTDRYVGFCMKFVNMLLSHGIKPILVFDGCTLPSKKEVERSRRERRQANLLKGKQLLREGKVSEARECFTRSINITHAMAHKVIKAARSQGVDCLVAPYEADAQLAYLNKAGIVQAIITEDSDLLAFGCKKVILKMDQFGNGLEIDQARLGMCRQLGDVFTEEKFRYMCILSGCDYLSSLRGIGLAKACKVLRLANNPDIVKVIKKIGHYLKMNITVPEDYINGFIRANNTFLYQLVFDPIKRKLIPLNAYEDDVDPETLSYAGQYVDDSIALQIALGNKDINTFEQIDDYNPDTAMPAHSRSHSWDDKTCQKSANVSSIWHRNYSPRPESGTVSDAPQLKENPSTVGVERVISTKGLNLPRKSSIVKRPRSAELSEDDLLSQYSLSFTKKTKKNSSEGNKSLSFSEVFVPDLVNGPTNKKSVSTPPRTRNKFATFLQRKNEESGAVVVPGTRSRFFCSSDSTDCVSNKVSIQPLDETAVTDKENNLHESEYGDQEGKRLVDTDVARNSSDDIPNNHIPGDHIPDKATVFTDEESYSFESSKFTRTI
modifications: N-terminal YFP tag
B6: hMLH1: fusion protein, CFP or YFP tagged MMR protein (protein)
chain: MSFVAGVIRRLDETVVNRIAAGEVIQRPANAIKEMIENCLDAKSTSIQVIVKEGGLKLIQIQDNGTGIRKEDLDIVCERFTTSKLQSFEDLASISTYGFRGEALASISHVAHVTITTKTADGKCAYRASYSDGKLKAPPKPCAGNQGTQITVEDLFYNIATRRKALKNPSEEYGKILEVVGRYSVHNAGISFSVKKQGETVADVRTLPNASTVDNIRSIFGNAVSRELIEIGCEDKTLAFKMNGYISNANYSVKKCIFLLFINHRLVESTSLRKAIETVYAAYLPKNTHPFLYLSLEISPQNVDVNVHPTKHEVHFLHEESILERVQQHIESKLLGSNSSRMYFTQTLLPGLAGPSGEMVKSTTSLTSSSTSGSSDKVYAHQMVRTDSREQKLDAFLQPLSKPLSSQPQAIVTEDKTDISSGRARQQDEEMLELPAPAEVAAKNQSLEGDTTKGTSEMSEKRGPTSSNPRKRHREDSDVEMVEDDSRKEMTAACTPRRRIINLTSVLSLQEEINEQGHEVLREMLHNHSFVGCVNPQWALAQHQTKLYLLNTTKLSEELFYQILIYDFANFGVLRLSEPAPLFDLAMLALDSPESGWTEEDGPKEGLAEYIVEFLKKKAEMLADYFSLEIDEEGNLIGLPLLIDNYVPPLEGLPIFILRLATEVNWDEEKECFESLSKECAMFYSIRKQYISEESTLSGQQSEVPGSIPNSWKWTVEHIVYKALRSHILPPKHFTEDGNILQLANLPDLYKVFERC
modifications: left off: GST, end not stated, kept

Tested on: PCNA replication foci in NIH3T3 cells
Assay type: cell-based, murine
Conditions: for Small foci (CFP-PCNA) / Large foci (CFP-PCNA) / Mid Foci (CFP-PCNA): CFP channel (CFP-PCNA) in cells co-expressing the hEXO1 protein, 50 co-transfected cells; for Small foci (CFP-PCNA): early S-phase foci; for Large foci (CFP-PCNA): late S-phase foci; for Mid Foci (CFP-PCNA): mid S-phase foci; for effect of expression on S-phase distribution: NIH3T3 cells co-expressing CFP-PCNA; for foci formation and co-localization with PCNA during S-phase: NIH3T3 cells co-transfected with CFP-PCNA, 24–48 h; for sub-cellular localization: NIH3T3 cells, confocal imaging
Summary of the method: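 Murine NIH3T3 cells were kept in DMEM with 10% FBS and penicillin/streptomycin at 37 °C, 10% CO₂. Cells (2*10⁵ per glass-bottom dish) were seeded 24 h before ExGen500 co-transfection with 3 μg total plasmid (CFP-PCNA plus YFP fusion). Confocal imaging at 24–48 h. Co-transfected cells were counted and binned by pattern, e.g. "no foci" (diffuse CFP-PCNA, diffuse nuclear YFP).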

| Molecule | Small foci (CFP-PCNA) | Large foci (CFP-PCNA) | Mid Foci (CFP-PCNA) | effect of expression on S-phase distribution | foci formation and co-localization with PCNA during S-phase | sub-cellular localization |
| --- | --- | --- | --- | --- | --- | --- |
| B1 | 22% | 8% | 18% | no adverse effects on S-phase distribution | unable to form nuclear foci and does not co-localize with PCNA, at any time point during S-phase |  |
| B2 | 34% | 0% | 0% | unable to detect replication foci in late S-phase | to some extent are able to form S-phase foci in co-localization with PCNA |  |
| B3 | 28% | 0% | 4% | unable to detect replication foci in late S-phase | to some extent are able to form S-phase foci in co-localization with PCNA |  |
| B4 |  |  |  |  | none of the variant proteins were able to form foci or co-localize with PCNA during S-phase | strictly nuclear |
| B5 |  |  |  |  | none of the variant proteins were able to form foci or co-localize with PCNA during S-phase | strictly nuclear |
| B6 |  |  |  |  | unable to observe CFP-PCNA co-localized YFP-hMLH1 foci |  |
